What all share (experiment): MTT assay, cytotoxicity/growth inhibition
Test [1] relates to HCT-116 (colon carcinoma). The test is classed as cell-based. Conditions: Homo sapiens; for IC50: HCT-116; for inhibition at 20 µM: HCT-116, 48 h, read-out: Cytotoxic Activity (% Growth Inhibition). The essentials:
(§1)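 Cells were grown in RPMI (A549, HCT-116, PC-3) or DMEM (MCF-7) with 10% FBS at 37 °C and 5% CO2. Seeding per well was […] and PC-3 8 × 10^4 cells. […] MTT 250 μg/mL, 4 h; DMSO; A570; triplicate; mean ± SE.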

A further test has as its system MCF-7 (breast carcinoma). In kind it is cell-based. Conditions: Homo sapiens; for IC50: MCF7; for inhibition at 20 µM: MCF7, 48 h, read-out: Cytotoxic Activity (% Growth Inhibition). The method, boiled down: as §1
Test [2] has as its system PC-3 (prostate carcinoma). In kind it is cell-based. Conditions: Homo sapiens; for inhibition at 20 µM: 48 h, read-out: Cytotoxic Activity (% Growth Inhibition). The method, boiled down: as §1
The next test deals with A549 (lung carcinoma). In kind it is cell-based, human. Conditions: Homo sapiens; for IC50: A549; for inhibition at 20 µM: A549, 48 h, read-out: Cytotoxic Activity (% Growth Inhibition), A549, 20 μM concentration, MTT, 48 h. The method, boiled down:
as §1

`CCCCCCCC(=O)OCC1=CCC2[C@]3(C)COC(c4ccccc4)O[C@@H]3CC[C@@]2(C)[C@@H]1/C=C/C1=CCOC1=O` (stereo partly drawn) [Compound 8w, ((4aR,6aR,7S,10bR)-6a,10b-Dimethyl-7-((E)-2-(2-oxo-2,5-dihydrofuran-3-yl)vinyl)-3-phenyl-4a,5,6,6a,7,10,10a,10b-octahydro-1H-naphtho[2,1-d][1,3]dioxin-8-yl)methyl Octanoate]: the IC50 in test [1] was over 20 µM; in the test with MCF-7 (breast carcinoma), 20 µM; in test [2], over 20 µM; in the test with A549 (lung carcinoma), 8.4 µM. Besides, the inhibition at 20 µM in test [1] was determined as 40.5 ± 0.91%; in the test with MCF-7 (breast carcinoma), 51 ± 0.96%; in test [2], 49 ± 0.85%; in the test on A549 (lung carcinoma) it was 70.7 ± 0.73%.
With `CCCCCCCCCC(=O)OCC1=CCC2[C@]3(C)COC(c4ccccc4)O[C@@H]3CC[C@@]2(C)[C@@H]1/C=C/C1=CCOC1=O` (stereo partly drawn) [Compound 8x, ((4aR,6aR,7S,10bR)-6a,10b-Dimethyl-7-((E)-2-(2-oxo-2,5-dihydrofuran-3-yl)vinyl)-3-phenyl-4a,5,6,6a,7,10,10a,10b-octahydro-1H-naphtho[2,1-d][1,3]dioxin-8-yl)methyl Decanoate], the inhibition at 20 µM in test [1] is 50.1 ± 0.4%; in the test on MCF-7 (breast carcinoma), 45 ± 0.98%; in test [2], 39 ± 0.24%; with A549 (lung carcinoma), 49.7 ± 0.79%.
With `CCCCCCCCCCCC(=O)OCC1=CCC2[C@]3(C)COC(c4ccccc4)O[C@@H]3CC[C@@]2(C)[C@@H]1/C=C/C1=CCOC1=O` (stereo partly drawn) [Compound 8y, ((4aR,6aR,7S,10bR)-6a,10b-Dimethyl-7-((E)-2-(2-oxo-2,5-dihydrofuran-3-yl)vinyl)-3-phenyl-4a,5,6,6a,7,10,10a,10b-octahydro-1H-naphtho[2,1-d][1,3]dioxin-8-yl)methyl Dodecanoate], the IC50 is over 20 µM in test [1], 20 µM with MCF-7 (breast carcinoma), over 20 µM in test [2] and 11 µM in the test with A549 (lung carcinoma). Further, the inhibition at 20 µM in test [1] was 40.1 ± 0.8%; with MCF-7 (breast carcinoma) it was 51 ± 0.35%; in test [2], 32 ± 0.66%; with A549 (lung carcinoma), 71 ± 0.77%.
In the case of `COc1cccc(C(=O)OCC2=CCC3[C@](C)(CO)[C@H](O)CC[C@@]3(C)[C@@H]2/C=C/C2=CCOC2=O)c1` (stereo partly drawn) [Compound 9b, ((1S,5R,6R,8aR)-6-Hydroxy-5-(hydroxymethyl)-5,8a-dimethyl-1-((E)-2-(2-oxo-2,5-dihydrofuran-3-yl)vinyl)-1,4,4a,5,6,7,8,8a-octahydronaphthalen-2-yl)methyl 3-Methoxybenzoate], the inhibition at 20 µM in test [1] was 0%; in the test on MCF-7 (breast carcinoma), 14.6 ± 0.09%; in test [2], 7 ± 0.58%; with A549 (lung carcinoma) it was 39.85 ± 0.26%.
The like results for `C[C@]1(CO)C2CC=C(COC(=O)c3cccc(F)c3)[C@@H](/C=C/C3=CCOC3=O)[C@]2(C)CC[C@H]1O` (stereo partly drawn) [Compound 9c, ((1S,5R,6R,8aR)-6-Hydroxy-5-(hydroxymethyl)-5,8a-dimethyl-1-((E)-2-(2-oxo-2,5-dihydrofuran-3-yl)vinyl)-1,4,4a,5,6,7,8,8a-octahydronaphthalen-2-yl)methyl 3-Fluorobenzoate] were, in that order, 14.8 ± 0.17%, 1.54 ± 0.03%, 0% and 42.92 ± 0.27%.
In the case of `C[C@]1(CO)C2CC=C(COC(=O)c3cccc(Cl)c3)[C@@H](/C=C/C3=CCOC3=O)[C@]2(C)CC[C@H]1O` (stereo partly drawn) [Compound 9d, ((1S,5R,6R,8aR)-6-Hydroxy-5-(hydroxymethyl)-5,8a-dimethyl-1-((E)-2-(2-oxo-2,5-dihydrofuran-3-yl)vinyl)-1,4,4a,5,6,7,8,8a-octahydronaphthalen-2-yl)methyl 3-Chlorobenzoate], the inhibition at 20 µM amounted to 30.21 ± 0.15% in test [1], 10.02 ± 0.02% with MCF-7 (breast carcinoma), 0% in test [2] and 49.19 ± 0.2% with A549 (lung carcinoma).
The like results for `C[C@]1(CO)C2CC=C(COC(=O)c3cccc(Br)c3)[C@@H](/C=C/C3=CCOC3=O)[C@]2(C)CC[C@H]1O` (stereo partly drawn) [Compound 9e, ((1S,5R,6R,8aR)-6-Hydroxy-5-(hydroxymethyl)-5,8a-dimethyl-1-((E)-2-(2-oxo-2,5-dihydrofuran-3-yl)vinyl)-1,4,4a,5,6,7,8,8a-octahydronaphthalen-2-yl)methyl 3-Bromobenzoate] were, in that order, 14.1 ± 0.24%, 1.93 ± 0.1%, 0% and 50.55 ± 0.17%.
The matching figures for `C[C@]1(CO)C2CC=C(COC(=O)c3cccc(I)c3)[C@@H](/C=C/C3=CCOC3=O)[C@]2(C)CC[C@H]1O` (stereo partly drawn) [Compound 9f, ((1S,5R,6R,8aR)-6-Hydroxy-5-(hydroxymethyl)-5,8a-dimethyl-1-((E)-2-(2-oxo-2,5-dihydrofuran-3-yl)vinyl)-1,4,4a,5,6,7,8,8a-octahydronaphthalen-2-yl)methyl 3-Iodobenzoate]: 0%, 21.75 ± 0.06%, 49 ± 1% and 58 ± 0.15%.
Take `C[C@]1(CO)C2CC=C(COC(=O)c3ccoc3)[C@@H](/C=C/C3=CCOC3=O)[C@]2(C)CC[C@H]1O` (stereo partly drawn) [Compound 9g, ((1S,5R,6R,8aR)-6-Hydroxy-5-(hydroxymethyl)-5,8a-dimethyl-1-((E)-2-(2-oxo-2,5-dihydrofuran-3-yl)vinyl)-1,4,4a,5,6,7,8,8a-octahydronaphthalen-2-yl)methyl Furan-3-carboxylate]: the inhibition at 20 µM amounted to 11.28 ± 0.1% in test [1], 0% in the test with MCF-7 (breast carcinoma), 11 ± 0.22% in test [2] and 63.58 ± 0.08% in the test on A549 (lung carcinoma).
`C[C@]1(CO)C2CC=C(COC(=O)c3cccc(C(F)(F)F)c3)[C@@H](/C=C/C3=CCOC3=O)[C@]2(C)CC[C@H]1O` (stereo partly drawn) [Compound 9h, ((1S,5R,6R,8aR)-6-Hydroxy-5-(hydroxymethyl)-5,8a-dimethyl-1-((E)-2-(2-oxo-2,5-dihydrofuran-3-yl)vinyl)-1,4,4a,5,6,7,8,8a-octahydronaphthalen-2-yl)methyl 3-(Trifluoromethyl)benzoate]: the inhibition at 20 µM in test [1] turned out to be 3.31 ± 0.13%; with MCF-7 (breast carcinoma) it was 30.4 ± 0.36%; in test [2], 29 ± 1.4%; in the test on A549 (lung carcinoma), 28.81 ± 0.03%.
The like results for `Cc1cccc(C(=O)OCC2=CCC3[C@](C)(CO)[C@H](O)CC[C@@]3(C)[C@@H]2/C=C/C2=CCOC2=O)c1` (stereo partly drawn) [Compound 9i, ((1S,5R,6R,8aR)-6-Hydroxy-5-(hydroxymethyl)-5,8a-dimethyl-1-((E)-2-(2-oxo-2,5-dihydrofuran-3-yl)vinyl)-1,4,4a,5,6,7,8,8a-octahydronaphthalen-2-yl)methyl 3-Methylbenzoate] were, in that order, 0%, 2.09 ± 0.07%, 0% and 21.4 ± 0.42%.
For `COc1cc(OC)cc(C(=O)OCC2=CCC3[C@](C)(CO)[C@H](O)CC[C@@]3(C)[C@@H]2/C=C/C2=CCOC2=O)c1` (stereo partly drawn) [Compound 9j, ((1S,5R,6R,8aR)-6-Hydroxy-5-(hydroxymethyl)-5,8a-dimethyl-1-((E)-2-(2-oxo-2,5 dihydrofuran-3-yl)vinyl)-1,4,4a,5,6,7,8,8a-octahydronaphthalen-2-yl)methyl 3,5-Dimethoxybenzoate], the IC50 in test [1] is over 20 µM; in the test with MCF-7 (breast carcinoma) it was 16.6 µM; in test [2], 6.1 µM; in the test with A549 (lung carcinoma), over 20 µM. For the same compound, the inhibition at 20 µM is 23.9 ± 0.49% in test [1], 51 ± 0.49% with MCF-7 (breast carcinoma), 70 ± 0.82% in test [2] and 8.7 ± 0.45% in the test on A549 (lung carcinoma).
Take `COc1ccc(C(=O)OCC2=CCC3[C@](C)(CO)[C@H](O)CC[C@@]3(C)[C@@H]2/C=C/C2=CCOC2=O)cc1Cl` (stereo partly drawn) [Compound 9l, ((1S,5R,6R,8aR)-6-Hydroxy-5-(hydroxymethyl)-5,8a-dimethyl-1-((E)-2-(2-oxo-2,5-dihydrofuran-3-yl)vinyl)-1,4,4a,5,6,7,8,8a-octahydronaphthalen-2-yl)methyl 3-Chloro-4-methoxybenzoate]: the IC50 was over 20 µM in test [1], 17.8 µM with MCF-7 (breast carcinoma), 5.7 µM in test [2] and over 20 µM with A549 (lung carcinoma). Moreover, the inhibition at 20 µM in test [1] was found to be 27.5 ± 0.94%; in the test on MCF-7 (breast carcinoma) it was 47 ± 0.24%; in test [2], 71.4 ± 0.56%; in the test on A549 (lung carcinoma), 3.3 ± 0.63%.
With `C[C@]1(CO)C2CC=C(COC(=O)c3ccc(Br)cc3F)[C@@H](/C=C/C3=CCOC3=O)[C@]2(C)CC[C@H]1O` (stereo partly drawn) [Compound 9m, ((1S,5R,6R,8aR)-6-Hydroxy-5-(hydroxymethyl)-5,8a-dimethyl-1-((E)-2-(2-oxo-2,5-dihydrofuran-3-yl)vinyl)-1,4,4a,5,6,7,8,8a-octahydronaphthalen-2-yl)methyl 4-Bromo-2-fluorobenzoate], the IC50 in test [1] is over 20 µM; with MCF-7 (breast carcinoma), over 20 µM; in test [2] it was 7.6 µM; in the test with A549 (lung carcinoma), over 20 µM. Also, the inhibition at 20 µM in test [1] came to 23.1 ± 0.84%; with MCF-7 (breast carcinoma), 8 ± 0.85%; in test [2], 78.9 ± 0.96%; in the test on A549 (lung carcinoma), 14.9 ± 0.24%.

For orientation: IC50 means the point on the concentration scale where inhibition reaches its midpoint.

Values taken from publication PMC9933479 (ACS Omega, 2023).
